{"source": "paper PMC9514064", "about": "(Protein Science : A Publication of the Protein Society, 2022)", "key": {"Bst TRAP12 ∆71": {"target": "T1, Bst TRAP12 ∆71 (Geobacillus stearothermophilus, UniProt Q9X6J6)", "T1 sequence (Q9X6J6 1-69 limits assumed)": "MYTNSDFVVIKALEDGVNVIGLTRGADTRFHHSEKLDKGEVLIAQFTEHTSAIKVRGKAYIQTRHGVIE", "type": "binding, B. stearothermophilus", "method_in_brief": "(§1)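 Apo protein dialysed into 400 mM ammonium acetate, adjusted to pH 8 with NH₄OH. Samples of 6.0–7.4 μM protein with 0–140 μM Trp were prepared fresh in parallel. Native MS on an Orbitrap UHMR at ~25°C, each point in triplicate with different emitters. Abundances of the 0–12-bound states came from peak areas, with protein concentration corrected by a quadratic independent-sites fit. A 12-site NN model was fit globally by Powell minimisation; uncertainties are SD of three repeats.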"}, "Bha TRAP12 [1]": {"target": "T2, Bha TRAP12 (Halalkalibacterium halodurans, UniProt Q9KCC6)", "T2 sequence (Q9KCC6 1-76)": "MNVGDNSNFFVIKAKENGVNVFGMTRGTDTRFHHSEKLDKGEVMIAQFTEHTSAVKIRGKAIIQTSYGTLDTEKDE", "assay": "Isothermal titration calorimetry, Trp into TRAP", "type": "binding, B. halodurans", "conditions": "ITC 25°C, two-sites model", "method_in_brief": "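Tag-free protein (C-terminal ENLYFQ left after TEV cleavage), expressed in E. coli BL21(DE3), made Trp-free by Gdn-HCl denaturation, RP-HPLC, refolding and SEC, then dialysed into buffer A (100 mM NaCl, 50 mM NaPO₄, pH 8.0). 293 μM Trp (in dialysate) titrated into 23 μM protomers, 25°C, 307 rpm. Integrated heats fit to a two-sites model; oligomer concentration corrected via fitted n; 200-sample bootstrap confidence intervals.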"}, "Bst TRAP11": {"target": "T3, Bst TRAP11 (Geobacillus stearothermophilus, UniProt Q9X6J6)", "T3 sequence (Q9X6J6 1-74)": "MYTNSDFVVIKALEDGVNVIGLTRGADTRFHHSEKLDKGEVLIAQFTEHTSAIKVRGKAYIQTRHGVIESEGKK", "type": "binding, B. stearothermophilus", "method_in_brief": "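Apo 11-mer protein dialysed into 400 mM ammonium acetate. Samples of 6.0–7.4 μM protein with 0–140 μM Trp (serial dilutions) were prepared fresh in parallel. Native MS on an Orbitrap UHMR at ~25°C. Relative abundances of Trp-bound states came from integrated peak areas, with binding-site concentration corrected by a quadratic independent-sites fit. Populations were fit globally to a nearest-neighbour model (ΔG₀, ΔGα) by Powell minimisation.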"}, "Bha TRAP12 [2]": {"target": "T2, Bha TRAP12", "type": "binding, B. halodurans", "method_in_brief": "as §1"}, "[3]": {"conditions": "1/(αK 0), NN model, dissociation constant for sites with one bound neighbor, ~25°C"}, "[4]": {"conditions": "1/K 0, NN model, dissociation constant for isolated sites, ~25°C"}, "[5]": {"conditions": "NN model, sites with 1 occupied neighbor, ~25°C"}, "[6]": {"conditions": "NN model, sites with no occupied neighbors, room temperature ~25°C, 400 mM ammonium acetate"}}, "note": "Several values for one entry are separate records, joined by “and”; a condition that tells them apart may be missing. Equal entries are not always repeated. Where two headings read alike, the source gives them in different places."}
{"smiles": "N[C@@H](Cc1c[nH]c2ccccc12)C(=O)O", "note": "[Trp, tryptophan]", "values": [{"measurement": "Kd", "setting": "Bst TRAP12 ∆71; [3]", "value": "7.8 ± 1.2", "unit": "µM"}, {"measurement": "Kd", "setting": "Bst TRAP12 ∆71; [4]", "value": "217 ± 13", "unit": "µM"}, {"measurement": "Cooperativity factor α", "setting": "Bst TRAP12 ∆71; NN model, K N1/K 0", "value": "28 and 28 ± 5"}, {"measurement": "ΔG 0 + ΔG α", "setting": "Bst TRAP12 ∆71; [5]", "value": "-7.0 ± 0.1", "unit": "kcal/mol"}, {"measurement": "ΔG 0", "setting": "Bst TRAP12 ∆71; [6]", "value": "-5.00 ± 0.03", "unit": "kcal/mol"}, {"measurement": "n (fitted binding sites), Site 1", "setting": "Bha TRAP12 [1]; buffer A", "value": "≈ 1"}, {"measurement": "n (fitted binding sites), Site 2", "setting": "Bha TRAP12 [1]; buffer A", "value": "~ 11"}, {"measurement": "Kd", "setting": "Bha TRAP12 [1]; Kd,1 (Site 1), first Trp", "value": "1.8 ± 0.3", "unit": "µM"}, {"measurement": "Kd", "setting": "Bst TRAP11; [3]", "value": "4.4 ± 1.9", "unit": "µM"}, {"measurement": "Kd", "setting": "Bst TRAP11; [4]", "value": "36 ± 12", "unit": "µM"}, {"measurement": "Cooperativity factor α", "setting": "Bst TRAP11; NN model, K N1/K 0", "value": "8 and 8 ± 5"}, {"measurement": "coupling energy ΔG α", "setting": "Bst TRAP11; NN model, between adjacent sites", "value": "−1.2 ± 0.3 kcal mol^−1 interaction^−1"}, {"measurement": "ΔG 0 + ΔG α", "setting": "Bst TRAP11; [5]", "value": "-7.3 ± 0.3", "unit": "kcal/mol"}, {"measurement": "ΔG 0", "setting": "Bst TRAP11; [6]", "value": "-6.1 ± 0.2", "unit": "kcal/mol"}, {"measurement": "Kd", "setting": "Bha TRAP12 [2]; [3]", "value": "2.8 ± 0.8", "unit": "µM"}, {"measurement": "Kd", "setting": "Bha TRAP12 [2]; [4]", "value": "720 ± 140", "unit": "µM"}, {"measurement": "Cooperativity factor α", "setting": "Bha TRAP12 [2]; NN model, K N1/K 0, fold increase in affinity with one occupied neighbor", "value": "256 and 256 ± 87"}, {"measurement": "ΔG 0 + ΔG α", "setting": "Bha TRAP12 [2]; [5]", "value": "-7.6 ± 0.2", "unit": "kcal/mol"}, {"measurement": "ΔG 0", "setting": "Bha TRAP12 [2]; [6]", "value": "-4.3 ± 0.1", "unit": "kcal/mol"}]}
